In data set [1] the test system is Liver microsome. The data set is described as follows: Metabolic stability in female human liver microsomes. Format: ADME. The method in brief: (§1)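 Pooled liver microsomes, male and female, from rat and human were incubated separately. Time–concentration profiles of metabolite formation were followed by LC-MS. Incubations were run in triplicate and reported as mean ± SEM.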

Data set [2] concerns Liver microsome. The data set is described as follows: Metabolic stability in male human liver microsomes. Format: ADME. The method in brief: as §1
The subject of data set [3] is Liver microsome. The data set is described as follows: Metabolic stability in female rat liver microsomes. Format: ADME. The method in brief: as §1
Data set [4] deals with Liver microsome. The data set is described as follows: Metabolic stability in male rat liver microsomes. The data set is classed as ADME. The method in brief: as §1
Data set [5] is described as follows: Metabolic stability in human/rat liver microsomes at 1 mg/ml after 180 mins by LC/MS analysis. The data set is classed as ADME, Microsome. Conditions: read-out: Stability. The method in brief: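 Rat and human liver microsomes were incubated with microsomal protein standardized to 1 mg/mL. Aliquots were withdrawn immediately after reaction start and at 10, 20, 40, 60, 120 and 180 min, then analysed by LC-MS.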
(Microsomes from liver hold many membrane-bound enzymes, among them those of drug oxidation.)

The target of data set [6] is T1, Mitogen-activated protein kinase 14 (Homo sapiens, UniProt Q16539). The data set is described as follows: Competitive inhibition of p38alpha MAP kinase (unknown origin) in presence of 100 uM ATP.
The target of data set [7] is T1, Mitogen-activated protein kinase 14. The data set is described as follows: Inhibition of p38alpha MAP kinase in human whole blood assessed as inhibition of LPS-induced TNFalpha release by ELISA. (In general: An ELISA detects its analyte on a solid surface through an enzyme-linked reagent.)
For data set [8], the species on record is Mus musculus. The data set is described as follows: Metabolic stability in C57BL/6 mouse assessed as M-734 metabolite level in blood after 72 hrs by LC-MS/MS analysis. The data set is classed as ADME, organism-based.
The species named for data set [9] is Mus musculus. The data set is described as follows: Metabolic stability in C57BL/6 mouse assessed as M-732 metabolite level in blood after 72 hrs by LC-MS/MS analysis. The data set is classed as ADME, organism-based.
The species named for data set [10] is Mus musculus. The data set is described as follows: Metabolic stability in C57BL/6 mouse assessed as M-605 metabolite level in blood after 72 hrs by LC-MS/MS analysis. The data set is classed as ADME, organism-based.
For data set [11], the species on record is Mus musculus. The data set is described as follows: Metabolic stability in C57BL/6 mouse assessed as M-603 metabolite level in blood after 72 hrs by LC-MS/MS analysis. Format: ADME, organism-based.
Data set [12] relates to Mus musculus. The data set is described as follows: Terminal elimination rate in C57BL/6 mouse at 10 mg/kg, po. The data set is classed as ADME, organism-based. Set-up: dose 10 mg/kg, route oral. Particulars: in vivo.
Data set [13] in a line: AUC (0 to infinity) in C57BL/6 mouse at 10 mg/kg, po. Format: ADME, organism-based. Set-up: time infinity, dose 10 mg/kg, route oral. Conditions: plasma. The method in brief:
(§2)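 Male Black 6 C57 mice were dosed orally at 10 mg/kg. Plasma was sampled for up to 72 h postdose. Parent drug was quantified by LC-MS/MS after derivatization with 4-pyridinylboronic acid (70 °C, 40 min). Parameters came from noncompartmental analysis of mean plasma concentration–time profiles.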

The nature of data set [14]: AUC (0 to t) in C57BL/6 mouse at 10 mg/kg, po. Particulars: plasma. The data set is classed as ADME, organism-based. Set-up: dose 10 mg/kg, route oral. The method in brief:
as §2

The subject of data set [15] is Mus musculus. The data set is described as follows: Half life in C57BL/6 mouse at 10 mg/kg, po. Set-up: dose 10 mg/kg, route oral. Particulars: in vivo. Format: ADME, organism-based. The method in brief:
as §2

A short description of data set [16]: Tmax in C57BL/6 mouse at 10 mg/kg, po. Format: ADME, organism-based. Set-up: dose 10 mg/kg, route oral. Particulars: in vivo.
Data set [17] is described as follows: Cmax in C57BL/6 mouse at 10 mg/kg, po. Format: ADME, organism-based. Set-up: dose 10 mg/kg, route oral. Conditions: in vivo. The method in brief: as §2

For orientation: IC50 means the concentration at which inhibition is half-maximal. A word on the AUC(0-inf): it is total exposure, with the tail of the curve extrapolated. As usually defined, the AUC(0-t) is the area under the concentration-time curve up to a stated or last time point. Low values mean less exposure, high ones more exposure. For orientation: Tmax means the time at which the peak concentration occurs. For orientation: Cmax means the maximum level reached in the sampled fluid or tissue.

T1 sequence (Q16539 whole entry): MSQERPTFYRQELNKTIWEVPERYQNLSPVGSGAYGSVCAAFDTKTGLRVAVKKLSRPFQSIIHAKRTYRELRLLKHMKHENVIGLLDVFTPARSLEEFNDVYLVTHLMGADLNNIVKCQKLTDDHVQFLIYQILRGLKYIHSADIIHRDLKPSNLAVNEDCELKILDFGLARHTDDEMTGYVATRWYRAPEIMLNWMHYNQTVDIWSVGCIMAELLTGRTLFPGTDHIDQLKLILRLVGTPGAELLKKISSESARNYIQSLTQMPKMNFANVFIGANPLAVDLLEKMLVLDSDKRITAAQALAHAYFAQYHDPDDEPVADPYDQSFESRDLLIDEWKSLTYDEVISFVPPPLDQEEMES

Turning to `O=C1c2ccccc2CCc2cc(Nc3ccc(F)cc3F)ccc21`, the Stability result with Liver microsome [1], in the data set with Liver microsome [2], in the data set on Liver microsome [3] and in the data set with Liver microsome [4] was “Unstable” in each case. Also, the remaining at 3 h in [5] came to 43%. In addition, the half-maximal inhibitory concentration (IC50) in [6] came out at 95 nM; in [7] it was 1910 nM.

For the compound `O=C1c2cc(OC[C@H](O)CO)ccc2COc2cc(Nc3ccc(F)cc3F)ccc21`, the Stability entry in the data set listed under Mus musculus [8], in the data set filed under Mus musculus [9], in the data set filed under Mus musculus [10] and in the data set filed under Mus musculus [11] was “Unstable” each time. Besides, the Kel with Mus musculus [12] is 0.0243 h⁻¹. The same compound gave an AUC(0-inf) in data set [13] of 6990 ng·h/mL. Besides, the AUC(0-t) in data set [14] was 6590 ng·h/mL. Also, the t1/2 in the data set on Mus musculus [15] was determined as 3.95 h. In addition, the Tmax in [16] was found to be 1 h. This compound also returned a Cmax in [17] of 627 ng/mL. The results for the IC50 in data set [6] and in [7] were 14 nM and 233 nM, respectively.

These data come from ChEMBL document CHEMBL3085714 (J Med Chem, 2013).
